Compounds with a hit are over-represented: about 1.8% of the library has one in this group of screens.
HTRA1 inh – HTRA1 serine protease inhibitors, primary screen, biochemical, fluorescence polarization, HTS; Q92743; recombinant HTRA1, FP-rhodamine activity-based probe; inhibition, % at 5.96 µM; 0.5% of 340,000 active; AID 504803, 2011; in the data active means inhibition above about 36%;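 further: 0% = enzyme with DMSO and 100% = wells lacking enzyme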
TCR CD3 inh – inhibitors of human TCR-CD3 interaction, primary screen, biochemical, fluorescence, TAMRA-labeled TCR probe. 0.37% of 360,000 active. inhibition, % at 9.4 µM. AID 651800, 2012. T-cell receptor (TCR);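 further: recombinant mutant TCR 2C K166C tagged with TAMRA read by polarization; 0% = receptor in buffer alone and 100% = receptor with positive control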
Tn7 DDE FP – inhibitors of Tn7 peptide binding to fibrin DD(E), primary screen, biochemical, fluorescence polarization, human fibrin, Tn7 probe. Fibrinogen beta chain (Homo sapiens), P02675. inhibition, % at 8.3 µM. 0.13% of 370,000 active. FP displacement of FITC-Tn7 peptide from fibrin DD(E); 0% = median of compound wells per plate;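 active means inhibition above the mean of compounds falling within the control limits plus 3 SD of them, cut at about 14% in these data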;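 further: 0% = plate median of compound wells and 100% = 10 µM Aha-Tn7 peptide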
Target sequence (P02675 whole entry, looked up): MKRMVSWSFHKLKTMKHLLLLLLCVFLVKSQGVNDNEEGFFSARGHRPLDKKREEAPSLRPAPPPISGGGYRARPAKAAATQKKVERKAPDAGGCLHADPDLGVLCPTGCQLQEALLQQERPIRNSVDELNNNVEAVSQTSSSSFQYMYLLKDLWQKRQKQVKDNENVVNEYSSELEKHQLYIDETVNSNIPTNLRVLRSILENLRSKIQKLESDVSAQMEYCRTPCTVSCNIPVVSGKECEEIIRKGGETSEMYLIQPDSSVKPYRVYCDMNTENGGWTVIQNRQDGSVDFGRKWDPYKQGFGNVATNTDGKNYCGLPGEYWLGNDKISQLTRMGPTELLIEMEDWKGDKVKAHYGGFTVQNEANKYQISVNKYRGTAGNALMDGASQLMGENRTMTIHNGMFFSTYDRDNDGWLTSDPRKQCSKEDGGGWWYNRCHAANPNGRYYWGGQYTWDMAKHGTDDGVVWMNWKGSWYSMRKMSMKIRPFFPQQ
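Measure: % inhibition scaled between sample-field median and high-control FP; Test system: human fibrin DD(E); Quantity: 2 µM final DD(E) protein; Doses: one dose, 8.3 µM nominal; Schedule: compound with protein 10 min, then 3 h after probe, room temperature; Detection: fluorescence polarization; Medium: Tris buffer with calcium and detergent, pH 7.8.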
DDE Tn6 FP inh – inhibitors of Tn6 peptide binding to fibrin DD(E), primary screen, biochemical, fluorescence polarization, human fibrin, Tn6 probe. 0.21% of 370,000 active. inhibition, % at 8.3 µM. AID 720509, 2013. Fibrin DD(E) TRITC-Tn6 fluorescence polarization displacement;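 active means inhibition above a per-campaign cutoff: mean of compounds within control limits plus 3 SD, cut at about 15% in these data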;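 further: 0% = median of all compound wells on the plate and 100% = blocking peptide control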
ABHD4 inh – ABHD4 inhibitors, primary screen, biochemical, fluorescence polarization, mouse; purified mABHD4, FP-Rh probe fluorescence polarization; inhibition, % at 8.92 µM; 0.54% of 370,000 active;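 active means inhibition exceeding the mean over every tested compound plus 3 SD, cut at about 30% in these data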;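 further: 0% = plate median of compound wells and 100% = S159A mutant with DMSO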
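Assay system: mouse ABHD4 enzyme, wild type / Also added: fluorescent activity-based probe FP-Rh / Doses: single nominal dose of 8.92 µM, 0.89% DMSO final / Timing: 45 min compound pre-incubation plus 60 min probe step, 25 °C / Signal: FP readout, ex 525 nm / em 598 nm / Control set: S159A mutant/DMSO as 100%, compound-well median as 0%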
SIAE inh – human SIAE inhibitors, primary screen, biochemical, fluorescence polarization, FP-Rh probe, 1536-well HTS; inhibition, % at 9.66 µM; SIAE FP-Rh probe binding; AID 1053197, 2014; 0.69% of 370,000 active;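 active means inhibition above a cutoff: mean of compounds within the control limits plus 3 SD of those, cut at about 17% in these data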;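 further: 0% = plate median of compound wells and 100% = probe without SIAE protein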
HTRA1 conf – HTRA1 protease inhibitors, retest, confirmation, biochemical, fluorescence polarization. shares compounds with HTRA1 inh. 66% of 1,600 active. inhibition, % at 5.96 µM. recombinant HTRA1, FP-rhodamine activity-based probe;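 active means mean inhibition over three repeats above a set limit taken from the earlier primary screen, cut at about 37% in these data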;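 further: 0% = HTRA1 with DMSO and 100% = wells lacking HTRA1; inhibitors block probe binding so polarization drops and inhibition rises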
BSA probe FL – compounds interfering with TAMRA-BSA probe, counter-screen for TCR-CD3 interaction inhibitor project, biochemical, fluorescence, TAMRA-labeled BSA; inhibition, % at 9.4 µM; TAMRA-labeled BSA probe fluorescence counterscreen; 10% of 1,200 active; shares compounds with TCR CD3 inh; in the data active means inhibition above about 23%;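 further: 0% = buffer low control and 100% = reference high control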
TCR-CD3 conf – TCR-CD3 interaction inhibitors, retest, confirmation, biochemical, fluorescence, TAMRA-labeled TCR probe | TAMRA-labeled TCR probe fluorescence binding assay | 48% of 1,200 active | shares compounds with TCR CD3 inh | inhibition, % at 9.4 µM | AID 652036, 2013
Tn7 DDE conf – inhibitors of Tn7 peptide binding to fibrin DD(E), confirmation, biochemical, fluorescence polarization, human fibrin, Tn7 probe; FP displacement of TRITC-Tn7 peptide from DD(E); 0% set at plate's compound-well median; inhibition, % at 8.3 µM; 5% of 460 active; shares compounds with Tn7 DDE FP;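 active means inhibition above the campaign cutoff, the mean of compounds within control limits plus 3 SD, cut at about 14% in these data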;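 further: 100% = median FP of high control wells holding Aha-Tn7 inhibitor peptide; displacers lower polarization since freed probe rises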
Tn7 DDE ctr – DD(E)-Tn7 binding inhibition, counter-screen; AID 720633; inhibition, % at 8.3 µM; 3% of 460 active; shares compounds with Tn7 DDE FP; fibrin DD(E), TRITC-Tn7 probe displacement, fluorescence polarization;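 active means inhibition above the cutoff, the mean of compounds lying between the control bounds plus 3 SD of those compounds, cut at about 17% in these data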;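 further: 0% = median of compound sample wells and 100% = excess unlabeled Aha-Tn7 peptide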
DDE Tn6 FP ctr – DD(E)-Tn6 binding inhibition, counter-screen; 2% of 680 active; inhibition, % at 8.3 µM; AID 720621; Fibrin DD(E), TRITC-Tn6 fluorescence polarization displacement; 0% = median of compound wells, not DMSO; shares compounds with DDE Tn6 FP inh;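 active means inhibition above the mean of test compounds lying between the control limits plus 3 SD of those, cut at about 14% in these data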;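 further: 0% = median of compound wells and 100% = wells with Aha-Tn7 blocking peptide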
Tn6 DDE conf – inhibitors of Tn6 peptide binding to fibrin DD(E), confirmation, biochemical, fluorescence polarization, human fibrin, Tn6 probe. shares compounds with DDE Tn6 FP inh. FP displacement of TRITC-Tn6 peptide from DD(E); 0% = per-plate median of test wells. inhibition, % at 8.3 µM. 10% of 680 active;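 active means inhibition above the mean of compounds lying within the control limits plus 3 SD, cut at about 16% in these data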;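 further: 100% = high control wells holding a competing inhibitor peptide at 10 µM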
ABHD4 confirm – ABHD4 inhibitors, retest, confirmation, biochemical, fluorescence polarization, mouse; inhibition, % at 8.92 µM; shares compounds with ABHD4 inh; purified mABHD4, FP-Rh probe fluorescence polarization; 55% of 1,800 active; AID 720658, 2013;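 active means mean inhibition across replicates above the hit cutoff set in the primary screen, cut at about 30% in these data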;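 further: 0% = wild-type ABHD4 with DMSO and 100% = catalytically dead S159A mutant with DMSO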
SIAE confirm – human SIAE inhibitors, retest, confirmation, biochemical, fluorescence polarization, FP-Rh probe, triplicate; shares compounds with SIAE inh; SIAE FP-Rh activity-based probe; inhibition, % at 9.66 µM; 13% of 2,300 active;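 active means mean inhibition of the replicates above the hit cutoff set in the primary screen, cut at about 17% in these data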;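 further: 0% = SIAE with DMSO and probe and 100% = probe without SIAE; inhibitors lower polarization as more probe stays unbound to SIAE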
Active calls of the source: *; · = not tested or not shown; + = active, no number. Unless noted, no stated cut-off is given here; in the data, active means inhibition above about 19%; inactive means the rest.

SMILES	HTRA1 inh	TCR CD3 inh	Tn7 DDE FP	DDE Tn6 FP inh	ABHD4 inh	SIAE inh	HTRA1 conf	BSA probe FL	TCR-CD3 conf	ABHD4 confirm	others
Clc1ccc([C@H]2CC3CCC2N3)cn1 (stereo not given in full)	·	-5	5	2	-5	-6	·	·	·	·
COc1ccc(-c2ccc3c(c2)CN(C(=S)NCCc2ccccc2)Cc2cnnn2-3)cc1	·	26*	-9	-4	-60	-43	·	8	17	·
CC(=O)c1ccc2c(c1)C1C(Cl)C(Sc3ccccc3[N+](=O)[O-])CC1C(C(=O)O)N2 (stereo not given)	88*	28*	-8	0	54*	21*	71*	-2	17	104*	SIAE confirm=8
CC[n+]1c(-c2ccccc2)c2cc(N)ccc2c2ccc(N)cc21	109*	90*	6	56*	82*	54*	118*	103*	93*	105*	SIAE confirm=67*
CCOC(=O)CNC(=O)N1Cc2cc(Br)ccc2-n2nncc2C1	·	36*	7	7	2	2	·	-2	4	·
O=C(Nc1ccccc1)N1Cc2cc(Br)ccc2-n2nncc2C1	·	-2	-1	-1	0	-3	·	·	·	·
CN1C[C@H](CO)C=C2c3cccc4[nH]cc(c34)C[C@H]21	16	4	7	-3	22	14	·	·	·	·
CC/C(=N\NC(=O)c1ccccc1Cl)c1c(O)n(C2CCCCC2)c(=O)[nH]c1=O	7	21*	-3	-10	-3	0	·	-5	18	·
O=C(N/N=C/c1c(O)n(CCc2ccccc2)c(=O)[nH]c1=O)c1ccccc1O	35	23*	2	-3	39*	7	·	-4	28*	·
O=C(NC(Cc1ccccc1)P(=O)(O)Oc1ccccc1)OCc1ccccc1 (stereo not given)	·	·	-6	-4	1	5	·	·	·	·
CCN(CC)c1ccc(N=Cc2c(O)[nH]c(=O)[nH]c2=O)cc1	53*	13	6	0	57*	10	20	·	·	1
CCN(CC)c1ccc(N=Cc2c(O)n(Cc3ccccc3)c(=O)[nH]c2=O)cc1	8	2	6	5	13	8	·	·	·	·
CC1=C[C@@H]2c3cccc4[nH]cc(c34)C[C@H]2N(C)C1	40*	13	12	-4	19	17*	16	·	·	·	SIAE confirm=1
Cc1ccc(N2Cc3ccccc3-n3nncc3C2)cc1	·	8	-6	-1	9	4	·	·	·	·
Clc1cc(Cl)cc(CN2Cc3cc(Br)ccc3-n3nncc3C2)c1	·	0	1	3	-11	2	·	·	·	·
O=C1C2CC(CN3CCCCC23)C2CCCCN12 (stereo not given)	·	-2	2	5	1	2	·	·	·	·
COc1cc(/C=C2/C(=O)NC(=O)N(c3ccccc3)C2=O)ccc1O	0	3	-4	-4	7	9	·	·	·	·
O=C1NC(=O)N(c2ccccc2)C(=O)/C1=C/c1ccoc1	-2	24*	-8	2	10	-7	·	-1	4	·
C=CCN1CCc2cccc3c2[C@H]1Cc1ccc(O)c(O)c1-3	63*	7	-10	-16	44*	15	80*	·	·	24
CCOc1ccc(-n2c(O)c(C=Nc3ccc(N(CC)CC)cc3)c(=O)[nH]c2=O)cc1	3	-1	1	2	14	7	·	·	·	·
CCN(CC)c1ccc(N=Cc2c(O)n(-c3ccccc3)c(=O)[nH]c2=O)cc1	40*	6	-1	6	67*	9	18	·	·	9
O=C(CNC(=O)OCc1ccccc1)NC(Cc1ccccc1)P(=O)(Oc1ccccc1)Oc1ccccc1 (stereo not given)	·	·	-2	-1	6	8	·	·	·	·
CCOC(=O)C1CCCN(c2ccc([N+](=O)[O-])c3nonc23)C1 (stereo not given)	47*	140*	20*	+	67*	21*	56*	168*	134*	56*	Tn7 DDE conf=-13;Tn7 DDE ctr=93*;DDE Tn6 FP ctr=-13;Tn6 DDE conf=93*;SIAE confirm=47*
CCC(=NC1CC1)c1c(O)n(C2CCCCC2)c(=O)[nH]c1=O	4	5	8	15	1	0	·	·	·	·

Compound activity: PubChem, The Scripps Research Institute Molecular Screening Center
